Measured values: paper PMC2943143 (Biochemical pharmacology, 2010)
Where “and” joins values, the source holds several entries; their conditions need not be identical. Identical values can stand only once. Entries after “also recorded” stand apart in the source; their conditions may differ.

Legend:
[1] = target: T1, calf pol α (Bos taurus, UniProt A0AAA9TD94); assay: Pol assay, calf pol α; assay type: biochemical; conditions: for Ki: pol α, Dixon plot
T1 sequence (A0AAA9TD94 1-1441): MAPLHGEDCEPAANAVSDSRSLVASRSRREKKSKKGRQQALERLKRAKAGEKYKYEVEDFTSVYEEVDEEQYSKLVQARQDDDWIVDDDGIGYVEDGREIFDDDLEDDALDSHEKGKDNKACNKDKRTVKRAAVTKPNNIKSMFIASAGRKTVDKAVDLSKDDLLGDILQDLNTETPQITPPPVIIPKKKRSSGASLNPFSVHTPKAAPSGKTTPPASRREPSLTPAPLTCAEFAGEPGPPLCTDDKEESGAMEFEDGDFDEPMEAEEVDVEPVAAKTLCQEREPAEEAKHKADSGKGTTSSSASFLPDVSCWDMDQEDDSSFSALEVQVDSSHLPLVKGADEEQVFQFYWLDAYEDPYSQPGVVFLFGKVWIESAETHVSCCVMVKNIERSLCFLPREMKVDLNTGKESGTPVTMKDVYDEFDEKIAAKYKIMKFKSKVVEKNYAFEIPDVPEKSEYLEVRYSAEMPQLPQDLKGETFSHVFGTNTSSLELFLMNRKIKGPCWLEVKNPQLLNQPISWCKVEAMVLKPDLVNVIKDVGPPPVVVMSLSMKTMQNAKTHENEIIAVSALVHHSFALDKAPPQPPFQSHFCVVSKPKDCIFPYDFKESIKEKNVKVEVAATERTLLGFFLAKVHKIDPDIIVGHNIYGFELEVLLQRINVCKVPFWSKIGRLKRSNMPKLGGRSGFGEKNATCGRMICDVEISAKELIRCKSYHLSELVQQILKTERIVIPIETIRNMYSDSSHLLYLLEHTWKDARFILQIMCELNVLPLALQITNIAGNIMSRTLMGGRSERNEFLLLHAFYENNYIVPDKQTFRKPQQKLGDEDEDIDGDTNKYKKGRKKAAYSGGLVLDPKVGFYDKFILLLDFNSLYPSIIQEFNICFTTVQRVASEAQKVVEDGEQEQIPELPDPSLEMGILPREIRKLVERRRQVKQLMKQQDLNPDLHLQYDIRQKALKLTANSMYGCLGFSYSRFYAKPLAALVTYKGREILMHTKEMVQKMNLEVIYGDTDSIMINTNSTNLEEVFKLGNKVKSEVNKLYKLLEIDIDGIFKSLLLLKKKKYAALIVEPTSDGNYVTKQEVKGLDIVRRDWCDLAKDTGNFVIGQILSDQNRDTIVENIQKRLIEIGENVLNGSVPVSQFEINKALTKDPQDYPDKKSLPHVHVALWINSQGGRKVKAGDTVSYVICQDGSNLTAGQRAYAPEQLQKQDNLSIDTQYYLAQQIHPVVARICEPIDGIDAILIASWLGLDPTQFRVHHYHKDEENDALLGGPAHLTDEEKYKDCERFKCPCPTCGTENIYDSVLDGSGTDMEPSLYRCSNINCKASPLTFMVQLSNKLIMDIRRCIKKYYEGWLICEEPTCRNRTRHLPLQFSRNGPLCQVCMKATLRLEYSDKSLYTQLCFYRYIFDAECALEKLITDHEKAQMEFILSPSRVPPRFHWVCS
Procedure, shortened: (§1)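 Test compound was dissolved in DMSO and sonicated 30 s. It was preincubated with enzyme (0.05 unit final) in 50 mM Tris-HCl pH 7.5, 1 mM DTT, 50% glycerol and 0.1 mM EDTA at 0 °C for 10 min. This was added to each enzyme's standard reaction mix with poly(dA)/oligo(dT)18 (A/T = 2/1) template-primer and dTTP substrate, then incubated at 37 °C for 60 min. Activity is given as % of inhibitor-free control.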

[2] = target: rat pol β (Rattus norvegicus, UniProt P06766); assay: Pol assay, rat pol β; assay type: biochemical; conditions: for Ki: pol β, Dixon plot
Procedure, shortened: as §1

[3] = target: human pol ε (Homo sapiens, UniProt Q07864); assay: Pol assay, human pol ε; assay type: biochemical
human pol ε, sequence (Q07864 whole entry): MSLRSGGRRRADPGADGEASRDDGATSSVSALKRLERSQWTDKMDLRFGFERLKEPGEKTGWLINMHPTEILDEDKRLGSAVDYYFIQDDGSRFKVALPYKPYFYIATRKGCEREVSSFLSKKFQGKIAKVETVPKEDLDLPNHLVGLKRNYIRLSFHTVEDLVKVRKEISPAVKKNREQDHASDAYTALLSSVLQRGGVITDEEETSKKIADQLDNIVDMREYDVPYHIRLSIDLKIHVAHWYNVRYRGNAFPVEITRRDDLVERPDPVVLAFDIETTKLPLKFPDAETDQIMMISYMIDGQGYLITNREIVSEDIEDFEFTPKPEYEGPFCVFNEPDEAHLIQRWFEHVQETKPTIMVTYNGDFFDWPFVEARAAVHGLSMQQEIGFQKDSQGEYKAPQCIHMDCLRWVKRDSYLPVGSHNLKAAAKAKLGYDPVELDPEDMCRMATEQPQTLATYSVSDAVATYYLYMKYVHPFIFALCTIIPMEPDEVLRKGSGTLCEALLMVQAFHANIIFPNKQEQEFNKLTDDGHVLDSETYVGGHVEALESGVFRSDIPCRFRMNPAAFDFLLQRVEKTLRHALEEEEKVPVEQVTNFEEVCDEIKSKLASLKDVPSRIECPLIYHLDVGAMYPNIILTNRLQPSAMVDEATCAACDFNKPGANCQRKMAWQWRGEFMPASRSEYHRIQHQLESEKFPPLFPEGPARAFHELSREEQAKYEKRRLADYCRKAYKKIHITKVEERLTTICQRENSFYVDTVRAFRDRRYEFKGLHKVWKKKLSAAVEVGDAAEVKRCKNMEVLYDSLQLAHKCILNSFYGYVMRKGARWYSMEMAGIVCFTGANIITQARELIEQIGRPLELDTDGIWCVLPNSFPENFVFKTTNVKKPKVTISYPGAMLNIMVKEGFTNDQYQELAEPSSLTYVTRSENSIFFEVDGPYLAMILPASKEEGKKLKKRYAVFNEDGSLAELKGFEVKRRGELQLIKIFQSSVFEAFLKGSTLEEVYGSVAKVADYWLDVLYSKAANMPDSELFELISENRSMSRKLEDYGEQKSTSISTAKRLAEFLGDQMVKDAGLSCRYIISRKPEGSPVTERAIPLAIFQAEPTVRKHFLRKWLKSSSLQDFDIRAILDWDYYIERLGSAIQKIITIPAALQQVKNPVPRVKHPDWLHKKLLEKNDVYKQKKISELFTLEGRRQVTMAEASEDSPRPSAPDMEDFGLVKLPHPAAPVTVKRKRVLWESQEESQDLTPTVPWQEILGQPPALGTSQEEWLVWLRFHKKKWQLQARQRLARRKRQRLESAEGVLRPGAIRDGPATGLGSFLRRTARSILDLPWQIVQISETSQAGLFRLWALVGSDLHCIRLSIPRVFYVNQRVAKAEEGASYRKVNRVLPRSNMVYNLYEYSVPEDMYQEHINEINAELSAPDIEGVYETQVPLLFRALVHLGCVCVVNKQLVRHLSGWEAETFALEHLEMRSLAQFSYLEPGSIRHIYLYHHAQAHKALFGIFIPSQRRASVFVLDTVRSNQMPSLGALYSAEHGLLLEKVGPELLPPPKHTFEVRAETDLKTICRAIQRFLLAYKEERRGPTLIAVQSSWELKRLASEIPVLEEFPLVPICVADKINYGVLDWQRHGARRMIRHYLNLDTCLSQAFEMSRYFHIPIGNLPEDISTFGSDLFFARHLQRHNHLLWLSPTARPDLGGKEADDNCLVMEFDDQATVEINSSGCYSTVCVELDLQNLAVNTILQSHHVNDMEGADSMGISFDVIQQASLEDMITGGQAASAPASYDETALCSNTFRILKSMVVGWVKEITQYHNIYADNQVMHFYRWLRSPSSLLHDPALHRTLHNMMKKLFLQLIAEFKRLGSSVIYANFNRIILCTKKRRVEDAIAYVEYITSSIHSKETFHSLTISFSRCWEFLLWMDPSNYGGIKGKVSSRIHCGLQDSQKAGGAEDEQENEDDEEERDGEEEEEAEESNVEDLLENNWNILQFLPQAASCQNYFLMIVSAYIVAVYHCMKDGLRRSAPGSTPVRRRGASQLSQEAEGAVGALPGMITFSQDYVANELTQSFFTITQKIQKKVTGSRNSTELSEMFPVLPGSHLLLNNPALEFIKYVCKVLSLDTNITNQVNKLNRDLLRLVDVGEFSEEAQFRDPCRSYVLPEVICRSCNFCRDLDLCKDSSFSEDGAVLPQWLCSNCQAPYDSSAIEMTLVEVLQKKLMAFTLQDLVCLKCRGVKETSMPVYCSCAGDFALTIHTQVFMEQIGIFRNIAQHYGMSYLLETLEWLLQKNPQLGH
Procedure, shortened: as §1

[4] = target: mouse pol ι (Mus musculus, UniProt Q6R3M4); assay: Pol assay, mouse pol ι; assay type: biochemical
mouse pol ι, sequence (Q6R3M4 whole entry): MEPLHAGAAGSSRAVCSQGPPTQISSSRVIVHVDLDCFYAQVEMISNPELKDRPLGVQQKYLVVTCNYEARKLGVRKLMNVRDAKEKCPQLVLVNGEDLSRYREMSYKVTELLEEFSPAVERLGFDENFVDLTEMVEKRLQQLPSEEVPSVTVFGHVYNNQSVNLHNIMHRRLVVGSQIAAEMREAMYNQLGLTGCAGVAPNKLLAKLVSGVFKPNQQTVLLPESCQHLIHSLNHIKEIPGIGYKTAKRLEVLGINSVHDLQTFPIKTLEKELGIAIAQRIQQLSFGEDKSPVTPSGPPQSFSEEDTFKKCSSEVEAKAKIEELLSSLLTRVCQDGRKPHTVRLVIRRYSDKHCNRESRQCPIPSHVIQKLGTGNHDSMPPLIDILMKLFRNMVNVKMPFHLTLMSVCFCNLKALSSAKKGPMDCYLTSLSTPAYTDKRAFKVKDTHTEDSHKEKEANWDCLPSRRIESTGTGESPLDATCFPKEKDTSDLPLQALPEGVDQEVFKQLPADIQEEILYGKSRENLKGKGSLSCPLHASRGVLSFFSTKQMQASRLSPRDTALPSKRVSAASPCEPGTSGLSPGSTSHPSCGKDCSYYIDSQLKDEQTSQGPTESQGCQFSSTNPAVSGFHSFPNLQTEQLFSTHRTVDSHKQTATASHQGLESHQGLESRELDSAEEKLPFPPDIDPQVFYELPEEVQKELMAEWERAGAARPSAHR
Procedure, shortened: as §1

[5] = test system: cauliflower pol α; assay: Pol assay, cauliflower pol α; assay type: biochemical; conditions: supplemental Fig. S1A
Procedure, shortened: as §1

[6] = target: Klenow fragment of E. coli pol I (Escherichia coli, UniProt P00582); assay: Pol assay, Klenow fragment of E. coli pol I; assay type: biochemical; conditions: supplemental Fig. S1A
Procedure, shortened: as §1

[7] = target: T4 pol (Enterobacteria phage T4, UniProt P04415); assay: Pol assay, T4 pol; assay type: biochemical; conditions: supplemental Fig. S1A
Procedure, shortened: as §1

[8] = test system: calf primase of pol α; assay: Primase assay; assay type: biochemical; conditions: highest tested concentration 1 μM, supplemental Fig. S1B
[9] = target: human topoisomerase I (Homo sapiens, UniProt P11387); assay: DNA topoisomerase I assay; assay type: biochemical; conditions: highest tested concentration 1 μM, supplemental Fig. S1B
Procedure, shortened: (§2)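 Topoisomerases I and II were purified from human placenta, and DNase I came from bovine pancreas. Each activity was measured in a standard assay following the supplier's specifications.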

[10] = target: human topoisomerase II (Homo sapiens, UniProt P11388); assay: DNA topoisomerase II assay; assay type: biochemical; conditions: highest tested concentration 1 μM, supplemental Fig. S1B
human topoisomerase II, sequence (P11388 whole entry): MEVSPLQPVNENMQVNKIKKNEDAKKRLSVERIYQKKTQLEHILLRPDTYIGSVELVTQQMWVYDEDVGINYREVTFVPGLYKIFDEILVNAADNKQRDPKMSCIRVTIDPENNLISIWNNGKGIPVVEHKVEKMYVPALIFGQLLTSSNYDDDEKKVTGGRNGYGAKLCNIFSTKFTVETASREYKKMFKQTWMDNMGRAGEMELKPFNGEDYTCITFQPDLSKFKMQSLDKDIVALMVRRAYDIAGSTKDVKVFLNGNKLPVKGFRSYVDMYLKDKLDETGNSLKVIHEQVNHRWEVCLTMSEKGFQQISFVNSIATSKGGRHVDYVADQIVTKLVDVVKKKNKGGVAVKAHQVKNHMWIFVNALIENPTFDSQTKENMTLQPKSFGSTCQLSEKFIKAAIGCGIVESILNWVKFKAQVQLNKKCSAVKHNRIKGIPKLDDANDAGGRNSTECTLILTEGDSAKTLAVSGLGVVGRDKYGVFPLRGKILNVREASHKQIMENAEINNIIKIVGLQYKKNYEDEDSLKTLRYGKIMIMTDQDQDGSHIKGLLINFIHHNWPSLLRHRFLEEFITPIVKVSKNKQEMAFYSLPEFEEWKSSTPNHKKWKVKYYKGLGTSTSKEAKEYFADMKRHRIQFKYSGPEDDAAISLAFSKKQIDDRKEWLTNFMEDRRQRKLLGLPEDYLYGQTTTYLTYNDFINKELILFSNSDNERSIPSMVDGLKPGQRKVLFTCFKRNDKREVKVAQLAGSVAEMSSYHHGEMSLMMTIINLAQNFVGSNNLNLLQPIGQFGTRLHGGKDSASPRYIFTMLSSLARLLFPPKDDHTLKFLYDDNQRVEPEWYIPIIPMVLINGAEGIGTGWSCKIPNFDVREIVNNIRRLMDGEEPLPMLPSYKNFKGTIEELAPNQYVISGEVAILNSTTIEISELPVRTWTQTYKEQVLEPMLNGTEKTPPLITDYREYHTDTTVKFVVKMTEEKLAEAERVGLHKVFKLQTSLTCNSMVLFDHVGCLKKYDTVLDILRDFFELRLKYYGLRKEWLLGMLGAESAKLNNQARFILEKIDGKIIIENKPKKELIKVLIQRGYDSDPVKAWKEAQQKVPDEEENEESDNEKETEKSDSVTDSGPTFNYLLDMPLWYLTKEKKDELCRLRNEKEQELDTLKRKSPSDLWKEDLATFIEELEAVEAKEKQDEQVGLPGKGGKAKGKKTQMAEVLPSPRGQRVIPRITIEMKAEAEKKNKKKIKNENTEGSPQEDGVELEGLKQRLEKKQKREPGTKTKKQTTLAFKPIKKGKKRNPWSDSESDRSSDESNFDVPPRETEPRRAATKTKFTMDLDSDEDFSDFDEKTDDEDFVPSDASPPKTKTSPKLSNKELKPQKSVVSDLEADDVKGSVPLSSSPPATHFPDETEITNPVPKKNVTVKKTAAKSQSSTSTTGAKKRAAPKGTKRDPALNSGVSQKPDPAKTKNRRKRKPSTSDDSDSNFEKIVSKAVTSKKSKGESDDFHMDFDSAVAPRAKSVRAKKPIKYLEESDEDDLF
Procedure, shortened: as §2

[11] = target: T4 polynucleotide kinase (Enterobacteria phage T4, UniProt P06855); assay: T4 polynucleotide kinase assay; assay type: biochemical; conditions: highest tested concentration 1 μM, supplemental Fig. S1B
T4 polynucleotide kinase, sequence (P06855 whole entry): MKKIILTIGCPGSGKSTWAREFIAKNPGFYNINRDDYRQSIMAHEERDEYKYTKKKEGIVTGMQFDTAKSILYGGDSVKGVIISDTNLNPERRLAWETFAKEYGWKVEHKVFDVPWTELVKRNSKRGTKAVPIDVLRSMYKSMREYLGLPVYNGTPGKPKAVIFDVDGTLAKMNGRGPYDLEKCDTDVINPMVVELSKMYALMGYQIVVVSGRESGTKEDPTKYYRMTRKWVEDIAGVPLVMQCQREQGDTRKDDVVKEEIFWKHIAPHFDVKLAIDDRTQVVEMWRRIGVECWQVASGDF

[12] = test system: H^+, K^+- ATPase; conditions: cited from earlier work
[13] = target: Aminopeptidase N; conditions: read-out: IC50, Aminopeptidase N; cited from earlier work
[14] = test system: isolated nuclei; conditions: cited from earlier work
[15] = test system: human DU145 prostate cancer (PCa) xenografts; conditions: cited from earlier work
[16] = unchanged at 30, 60 and 90 nM PGG

Which results are given for `O=C(OC[C@H]1O[C@@H](OC(=O)c2cc(O)c(O)c(O)c2)[C@H](OC(=O)c2cc(O)c(O)c(O)c2)[C@@H](OC(=O)c2cc(O)c(O)c(O)c2)[C@@H]1OC(=O)c1cc(O)c(O)c(O)c1)c1cc(O)c(O)c(O)c1` [PGG, 1,2,3,4,6-penta-O-galloyl-β-D-glucose]?
apparent Vmax of pol α, DNA template-primer, decreased to ([1]; 5 nM PGG): 32.2%; apparent Vmax of pol α, DNA template-primer, decreased to ([1]; 10 nM PGG): 18.9%; apparent Vmax of pol α, DNA template-primer, decreased to ([1]; 15 nM PGG): 13.6%; apparent Vmax of pol α for the dNTP substrate ([1]; 15 nM PGG (29.2 without PGG)): 3.77 pmol/h; effect on pol α activity ([1]; 100 and 1,000 nM PGG, Fig. 1C): significantly inhibit; IC50 ([1]; IC50, pol α, poly(dA)/oligo(dT)18 and dTTP, 0.05 unit enzyme): 13 nM; Ki ([1]; for the DNA template-primer): 2.5 nM; Ki ([1]; for the dNTP substrate): 2.2 nM; Mode of Inhibition, pol α, DNA template-primer ([1]; Lineweaver-Burk plots): Non-competitive for DNA template-primer; Mode of Inhibition, pol α, dNTP ([1]; Lineweaver-Burk plots): Non-competitive for dNTP; effect of 0.05% NP-40 on the inhibitory effect on pol α ([1]; PGG 10 and 100 nM, supplemental Table S1): not reversed; effect of poly(rC) or BSA on the inhibitory effect on pol α ([1]; poly(rC) 50 μM, BSA 200 μg/ml): neither poly(rC) nor BSA influenced; IC50 ([2]; IC50, pol β, poly(dA)/oligo(dT)18 and dTTP, 0.05 unit enzyme): 108 to 160 nM; Ki ([2]; for the DNA template-primer): 20.1 nM; Ki ([2]; for the dNTP substrate): 23.8 nM; effect of 0.05% NP-40 on the inhibitory effect on pol β ([2]; PGG 100 nM and 200 nM, supplemental Table S1): not reversed; Mode of Inhibition, pol β, DNA template-primer ([2]; double reciprocal plots): competitively; also recorded: Competitive for DNA template-primer; Mode of Inhibition, pol β, dNTP ([2]; double reciprocal plots): competitively; also recorded: Competitive for dNTP; effect of poly(rC) or BSA on the inhibitory effect on pol β ([2]; poly(rC) 50 μM, BSA 200 μg/ml): neither poly(rC) nor BSA influenced; apparent Vmax of pol β, DNA template-primer [2, 16]: 111 pmol/h; apparent Vmax of pol β, dNTP substrate [2, 16]: 62.5 pmol/h; effect on pol ε activity ([3]; 100 and 1,000 nM PGG, Fig. 1C): significantly inhibit; IC50 ([3]; IC50, pol ε, range stated for replicative pols (α, δ and ε) together): < 100 nM and 13 to 66 nM; IC50 [4]: 30 to 45 nM; effect on pol ι activity ([4]; 100 and 1,000 nM PGG, Fig. 1C): significantly inhibit; effect on cauliflower pol α activity [5]: not influenced; effect on Klenow fragment of E. coli pol I activity [6]: not influenced; effect on T4 pol activity [7]: not influenced; effect on calf primase of pol α activity [8]: did not suppress; effect on human topoisomerase I activity [9]: did not suppress; effect on human topoisomerase II activity [10]: did not suppress; effect on T4 polynucleotide kinase activity [11]: did not suppress; Mode of Inhibition, H^+, K^+- ATPase [12]: Non-competitive for K^+; IC50 ([12]; read-out: IC50, H^+, K^+- ATPase): 166 nM; IC50 [13]: 6500 nM; inhibition of DNA replicative synthesis compared with aphidocolin [14]: superior efficacy; in vivo growth of DU145 xenografts ([15]; daily intra-peritoneal injection 20 mg/kg body weight, nude mice): suppresses; effect on body weight ([15]; mouse, in vivo): without evident adverse effect
